The entries come from a sample that favours hits as a whole.
HSF1 activator = increases HSF-1 driven luciferase reporter signal. NIH3T3-HGL HSF-1 luciferase reporter, MG132, 8 h; 100% = twice DMSO control signal. activation, % at 9 µM. hit rate 1.7% among 300,000;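 active = mean replicate activation of at least 50% with a set share of replicates each reaching 50%; inconclusive = only one of those two conditions met; inactive = mean below 50% and too few replicates reaching it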;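 also: 0% = median of the neutral control wells and 100% = twice that signal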
Hsp70 act = switches on Hsp70 transcription. hit rate 0.04% among 200,000. HeLa Hsp70 promoter luciferase reporter, luminescence; scaled: vehicle 0, proteasome-inhibitor control 100%. AID 1203. activation, % at 10 µM;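 active = activation above the mean across all tested compounds plus 3 SD, cutoff set per campaign, cut at about 5.5% in these data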;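 also: 100% = MG132 at 30 µM as the positive control and 0% = DMSO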
L major viab = Leishmania major promastigote growth inhibition | inhibition, % at 10 µM | hit rate 9% among 200,000 | Leishmania major promastigotes, resazurin fluorescence viability; in the data active = inhibition above about 50%;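 also: promastigotes grown with compound for 44 hours at 28 °C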
T cruzi inh = T. cruzi replication inhibition. inhibition, % (test concentration not listed). AID 1885. T. cruzi beta-gal in NIH3T3, luminescence, 90 h. hit rate 1.4% among 300,000;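 active = mean inhibition across valid replicates above about 55%, limit read from the data; inconclusive = mean below that limit but half or more replicates reach it; inactive = mean below it, under half of replicates reach it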;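 also: signal also drops with host cell toxicity which is not excluded here; 0% = plate median of DMSO wells and 100% = zero luminescence signal; higher percent means less beta-gal luminescence so fewer parasites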
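System – NIH/3T3 host cells with β-galactosidase reporter T. cruzi · Doses – single 50 nL compound addition per well in DMSO · Reagent – 5000 T. cruzi trypomastigotes/well · Medium – Low-serum DMEM with 2% FBS · Timing – ≥90 h infection period, 3 h prior cell attachment · Evaluation – parasite load inhibition, % · Technique – GalScreen luminescence, 60 min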
HSF1 inh = HSF1 inhibition. hit rate 0.77% among 300,000. NIH3T3-HGL HSE-luciferase, MG132-induced, luminescence 8 h; active compounds read low. activity change, negative = inhibition, % at 7.5 µM (by protocol). AID 2098;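 active = more than half of replicate wells show activity change below -50%, luminescence cut by over half; inconclusive = some wells, but at most half, below -50%; inactive = no replicate well below -50%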;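 also: luciferase reports HSF-1 transcriptional activity via heat shock element; 0% = median of DMSO wells and -100% = zero luminescence signal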
An asterisk follows results filed as active; ? = inconclusive; . = no result shown.

SMILES	HSF1 activator	Hsp70 act	L major viab	T cruzi inh	HSF1 inh
COc1ccc(Oc2ccc(/C=C/C(=O)c3ccc(O)cc3)cc2[N+](=O)[O-])cc1	76.6*	0.2	100.2*	4.5	34.0
O=C(CSc1nc2[nH]ncc2c(=O)n1-c1ccc(Cl)c(Cl)c1)NCc1ccccc1Cl	4.1	-0.2	77.5*	57.9*	16.2
COc1ccc(S(=O)(=O)N(CCc2ccccc2)CC(=O)N/N=C/c2ccc3c(c2)OCO3)cc1	-3.0	-0.3	98.5*	41.6	0.0
O=C(Nc1ccc(S(=O)(=O)N2CCCC2)cc1)c1cccs1	4.5	-0.2	1.5	-2.6	4.3
CC1(c2cccc(Br)c2)NC(=O)N(CC(=O)Nc2ccc(F)cc2)C1=O (stereo not given)	-12.8	.	.	-17.1	3.8
CCOc1ccc(-c2nc(C#N)c(NCc3ccc4c(c3)OCO4)o2)cc1	5.3	0.1	-2.8	-6.5	7.1
O=C(Nc1ccc(OC(F)F)c(Cl)c1)Nc1ccc2c(c1)OCO2	-13.6	0.0	5.2	12.4	-25.4
CCN(CC)S(=O)(=O)c1ccc(C(=O)Nc2ccc(Cc3ccncc3)cc2)cc1	-4.1	-0.3	99.1*	48.1	-8.5
O=C1c2ccccc2C(=O)N1c1ccc(Cc2ccncc2)cc1	5.4	.	.	-8.8	-4.7
Cc1ccc(OCC(=O)Nc2ccc(F)cc2)c([N+](=O)[O-])n1	35.3	-0.2	7.1	-10.0	2.0
CNC(=S)N(Cc1ccco1)Cc1cc2cc(OC)ccc2[nH]c1=O	39.2	-0.3	0.0	12.9	8.6
COc1ccc(-c2cc3ccc(O)cc3oc2=O)cc1OC	14.0	.	.	-4.9	-1.9
Cc1cc(NCc2ccccn2)nc2ccccc12	14.8	-0.2	29.1	3.8	4.3
O=[N+]([O-])c1cccc(-c2nc(-c3ccccc3)no2)c1	56.1*	0.0	-14.9	4.4	29.9
CCOC(=O)c1sc2nc(NC(=O)C(C)(C)C)sc2c1C	34.0	0.3	65.0*	16.6	23.5
O=C(Nc1cccc([N+](=O)[O-])c1)c1cc2ccccc2cc1O	1.2	.	.	-10.4	2.4
COc1ccc([C@@H]2[C@@H]3C(=O)N(C(C)(C)C)C(=O)[C@@H]3[C@]3(CC(C)C)C(=O)N(c4cccc(Br)c4)C(=O)N23)cc1	9.9	.	.	8.2	-2.9
CCN1CCN(c2cc(C)c3cc(NC(=O)c4ccc(Br)o4)ccc3n2)CC1	4.3	0.1	99.6*	34.6	9.6
COCCOC(=O)c1c(N)n(CCCN2CCOCC2)c2nc3ccccc3nc12	4.8	.	.	-27.4	2.2
COc1ccc(C)cc1NC(=O)CCN1CC(C)OC(C)C1 (stereo not given)	2.6	-0.3	-1.8	-4.1	2.3
CC(=O)NCCNC(=O)CNC(=O)c1ccc(Cl)cc1	-0.6	-0.1	-6.3	-6.4	0.3
COc1cccc(NC(=O)c2cc(-c3ccncc3)nc3c(C)cc(C)cc23)c1	-4.8	-0.2	55.1*	28.8	-1.6
O=C(Nc1nnc(-c2ccc(F)cc2)o1)c1cccc([N+](=O)[O-])c1	-8.5	0.0	95.6*	50.7	-5.5
COCCNc1c(-c2ccc(OC)cc2)nc2ccc(Cl)cn12	49.2	0.0	76.2*	14.6	17.7
Fc1ccccc1NC(=S)Nn1cnnc1	0.0	.	.	0.1	-1.2
SMILES	HSF1 activator	Hsp70 act	L major viab	T cruzi inh	HSF1 inh
COc1ccccc1/C=C/C=N/Nc1cccc(C(=O)O)c1	-26.0	.	.	-10.2	-20.3
O=C(COc1coc(CN2CCN(c3ccccc3F)CC2)cc1=O)NCC1CCCO1 (stereo not given)	-9.3	.	.	-7.8	-3.8
Cc1ccc(NN2C(=O)C=C(c3ccccc3)C2=O)cc1	207.2*	-0.1	6.8	12.2	148.0
CCOC(=O)c1c(C)n(-c2ccccc2)c2ccc(O)cc12	-5.6	-0.3	-3.6	23.2	-4.4
Cc1cc(C)c2c(=O)n(CC(=O)N3CCC(Cc4ccccc4)CC3)sc2n1	15.3	-0.2	78.2*	33.1	-0.5
N#C/C(=C\C=C\c1ccccc1)C(=O)NCc1cccnc1	8.5	2.5	49.4	26.8	13.0
C/C(=N\NC(=S)Nc1cc(S(=O)(=O)N2CCOCC2)ccc1Cl)c1ccccc1F	-15.9	-0.5	71.5*	43.0	-10.2
CCNC(=O)/C(C#N)=C/c1c(N2CCOCC2)nc2ccccn2c1=O	-4.5	-0.2	-4.6	4.1	-4.2
COc1ccc(C(C(=O)NC2CCCC2)N(C(=O)c2snc(-c3ccc(F)cc3)c2N)c2ccc(OC)cc2)cc1 (stereo not given)	10.6	-0.5	63.0*	60.4*	5.7
COc1ccc(C)cc1NC(=O)CNc1ccc(C(C)=O)cc1	14.1	-0.4	8.2	-2.9	23.4
COc1cc(NC(=O)CSc2nc(C)cs2)cc(OC)c1	-85.5	0.1	2.4	-6.4	-81.3*
CCCCN(CCCC)CC(O)COc1ccccc1C(=O)Nc1ccccc1 (stereo not given)	22.9	1.5	90.8*	16.2	7.9
O=C(CSc1nnnn1C1CCCCC1)Nc1ccccc1N1CCOCC1	26.3	0.4	60.3*	-0.5	-1.4
CCN(CC)c1ccc(CNc2nc3ccccc3n2CCN2CCCCC2)cc1	.	0.0	100.5*	59.9*	.
Cc1cc(C)nc(NC2=NCC(=O)N2c2cc(Cl)cc(Cl)c2)n1	-18.5	-0.1	5.8	-31.3	-2.7
Cc1cc(Cl)ccc1NC(=S)N1CCN(C(=O)c2ccco2)CC1	5.9	.	.	-4.7	-2.7
CCc1cccc(CC)c1NC(=S)N1CCn2cccc2C1c1ccncc1 (stereo not given)	6.0	-0.1	31.8	-10.7	-3.1
CC1CC(C)CN(C(=S)Nc2ccc(SC(F)F)cc2)C1 (stereo not given)	3.3	-0.3	72.7*	-58.4	12.9
CCCCNC(=O)c1onc(CCl)c1C(=O)OC	-15.5	-0.5	100.6*	-27.3	-1.5
CN(C(=O)COC(=O)/C=C/c1ccccc1[N+](=O)[O-])c1ccccc1	-10.2	-0.5	2.9	-18.3	9.5
CCN(CC)c1ccc(/C=N/NC(=O)Nc2nonc2N)cc1	32.8	-0.3	-2.7	14.9	6.1
COc1ccccc1NC(=O)COc1ccccc1	-4.5	-0.4	-5.3	-17.4	10.5
CCOc1ccc(N2CC(C(=O)N3CCCCC3)CC2=O)cc1 (stereo not given)	7.5	.	.	-5.9	4.3
CC(=O)c1cc(CN2CCN(CC=C(C)C)C(CCO)C2)cs1 (stereo not given)	0.6	0.1	8.2	11.3	-5.2
CS(=O)(=O)N1CCN(c2ccc(C(=O)N3CCOCC3)cc2[N+](=O)[O-])CC1	.	-0.6	-1.4	-7.5	.
CC(NC(=O)CCSc1nc(-c2ccc3c(c2)OCO3)cc(C(F)(F)F)n1)c1ccccc1 (stereo not given)	1.8	0.1	62.3*	?	9.1
CCCCCn1c(=O)[nH]c2cc(C(=O)NCCCN3CCC(C)CC3)ccc2c1=O	16.8	0.4	57.9*	-16.3	7.8
Cc1sc(NC(=O)c2ccco2)c(CN2CCN(c3ccc(F)cc3)CC2)c1C	86.9*	-0.3	33.6	20.7	32.8

Compound activity: PubChem, several laboratories
